In ChEMBL document CHEMBL4842318, “A γ-lactam siderophore antibiotic effective against multidrug-resistant Pseudomonas aeruginosa, Klebsiella pneumoniae, and Acinetobacter spp” (Eur J Med Chem, 2021):
≈ marks a conversion by molar mass, not a printed value.

Key:
Pseudomonas aeruginosa [1] = experiment: Antibacterial activity against wild type Pseudomonas aeruginosa isolate PR-673 leucine at 533 residue assessed as inhibition of bacterial growth by microdilution method; type: functional
In short: (§1)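 Broth microdilution MIC in iron-depleted (Chelex resin-treated) cation-adjusted Mueller-Hinton broth, following the protocol used for siderophore-containing antibiotics. Inoculum was lowered to 6 × 10^4 cfu/mL.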

Pseudomonas aeruginosa [2] = experiment: Antibacterial activity against wild type Pseudomonas aeruginosa isolate PR-606 assessed as inhibition of bacterial growth by microdilution method; type: functional; in short: as §1
Pseudomonas aeruginosa [3] = experiment: Antibacterial activity against wild type Pseudomonas aeruginosa isolate PR-548 assessed as inhibition of bacterial growth by microdilution method; type: functional; in short: as §1
Pseudomonas aeruginosa [4] = experiment: Antibacterial activity against Pseudomonas aeruginosa isolate PR-627 leucine at 533 residue assessed as inhibition of bacterial growth by microdilution method; type: functional
In short: (§2)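 Broth microdilution in Chelex-treated, iron-depleted cation-adjusted Mueller-Hinton broth, following the protocol used for siderophore-containing antibiotics; inoculum lowered to 6 × 10^4 cfu/mL; MIC read as growth inhibition, in μg/mL.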

Pseudomonas aeruginosa [5] = experiment: Antibacterial activity against wild type Pseudomonas aeruginosa isolate PR-635 assessed as inhibition of bacterial growth by microdilution method; type: functional; in short: as §1
Pseudomonas aeruginosa [6] = experiment: Antibacterial activity against wild type Pseudomonas aeruginosa isolate PR-680 leucine at 533 residue assessed as inhibition of bacterial growth by microdilution method; type: functional; in short: as §1
Pseudomonas aeruginosa [7] = experiment: Antibacterial activity against wild type Pseudomonas aeruginosa isolate PR-699 assessed as inhibition of bacterial growth by microdilution method; type: functional; in short: as §1
Pseudomonas aeruginosa [8] = experiment: Antibacterial activity against wild type Pseudomonas aeruginosa isolate PR-503 assessed as inhibition of bacterial growth by microdilution method; type: functional; in short: as §1
Pseudomonas aeruginosa [9] = experiment: Antibacterial activity against wild type Pseudomonas aeruginosa isolate PR-567 assessed as inhibition of bacterial growth by microdilution method; type: functional; in short: as §1
Pseudomonas aeruginosa [10] = experiment: Antibacterial activity against wild type Pseudomonas aeruginosa isolate PR-636 leucine at 533 residue assessed as inhibition of bacterial growth by microdilution method; type: functional; in short: as §1
Pseudomonas aeruginosa [11] = experiment: Antibacterial activity against Pseudomonas aeruginosa AR-BANK#0229; type: functional; in short: as §2
Pseudomonas aeruginosa [12] = experiment: Antibacterial activity against wild type Pseudomonas aeruginosa isolate PR-688 leucine at 533 residue assessed as inhibition of bacterial growth by microdilution method; type: functional; in short: as §1
Pseudomonas aeruginosa [13] = experiment: Antibacterial activity against wild type Pseudomonas aeruginosa isolate PR-672 assessed as inhibition of bacterial growth by microdilution method; type: functional; in short: as §1
Pseudomonas aeruginosa [14] = experiment: Antibacterial activity against wild type Pseudomonas aeruginosa isolate PR-545 assessed as inhibition of bacterial growth by microdilution method; type: functional; in short: as §1
Pseudomonas aeruginosa [15] = experiment: Antibacterial activity against wild type Pseudomonas aeruginosa isolate PR-604 assessed as inhibition of bacterial growth by microdilution method; type: functional; in short: as §1
Pseudomonas aeruginosa [16] = experiment: Antibacterial activity against wild type Pseudomonas aeruginosa isolate PR-668 leucine at 533 residue assessed as inhibition of bacterial growth by microdilution method; type: functional; in short: as §1
Pseudomonas aeruginosa [17] = experiment: Antibacterial activity against wild type Pseudomonas aeruginosa isolate PR-676 assessed as inhibition of bacterial growth by microdilution method; type: functional; in short: as §1
Pseudomonas aeruginosa [18] = experiment: Antibacterial activity against Pseudomonas aeruginosa isolate PR-564 leucine at 533 residue assessed as inhibition of bacterial growth by microdilution method; type: functional; in short: as §2
Pseudomonas aeruginosa [19] = experiment: Antibacterial activity against wild type Pseudomonas aeruginosa isolate PR-651 leucine at 533 residue assessed as inhibition of bacterial growth by microdilution method; type: functional; in short: as §1
Pseudomonas aeruginosa [20] = experiment: Antibacterial activity against wild type Pseudomonas aeruginosa isolate PR-677 assessed as inhibition of bacterial growth by microdilution method; type: functional; in short: as §1
Pseudomonas aeruginosa [21] = experiment: Antibacterial activity against wild type Pseudomonas aeruginosa isolate PR-638 assessed as inhibition of bacterial growth by microdilution method; type: functional; in short: as §1
Acinetobacter baumannii [22] = experiment: Antibacterial activity against 98 member subset of carbapenem resistant Acinetobacter baumannii assessed as assessed as inhibition of bacterial growth by microdilution method; type: functional; in short: as §2
[23] = Inhibition of Acinetobacter sp. strain ATCC 27244 PBP3 expressed in Escherichia coli BL21 (DE3) assessed as reduction in fluorescence intensity using Bocillin-protein as fluorescent substrate by SDS PAGE analysis
Acinetobacter baumannii [24] = experiment: Antibacterial activity against panel of 198 clinical isolates Acinetobacter baumannii assessed as inhibition of bacterial growth by microdilution method; type: functional
[25] = Antibacterial activity against carbapenem susceptible Acinetobacter nosocomialis isolate PR-365 assessed as bacterial growth inhibition by microdilution method; type: functional; in short: as §1
Acinetobacter baumannii [26] = experiment: Antibacterial activity against carbapenem susceptible Acinetobacter baumannii isolate PR-452 assessed as bacterial growth inhibition by microdilution method; type: functional; in short: as §1
Acinetobacter baumannii [27] = experiment: Antibacterial activity against carbapenem resistant Acinetobacter baumannii isolate PR-380 assessed as bacterial growth inhibition by microdilution method; type: functional; in short: as §2
Acinetobacter baumannii [28] = experiment: Antibacterial activity against carbapenem resistant Acinetobacter baumannii isolate PR-345 assessed as bacterial growth inhibition by microdilution method; type: functional; in short: as §2
Acinetobacter baumannii [29] = experiment: Antibacterial activity against carbapenem resistant Acinetobacter baumannii isolate PR-326 assessed as bacterial growth inhibition by microdilution method; type: functional; in short: as §2
Acinetobacter baumannii [30] = experiment: Antibacterial activity against carbapenem resistant Acinetobacter baumannii isolate PR-314 assessed as bacterial growth inhibition by microdilution method; type: functional; in short: as §2
Acinetobacter baumannii [31] = experiment: Antibacterial activity against carbapenem resistant Acinetobacter baumannii isolate PR-399 assessed as bacterial growth inhibition by microdilution method; type: functional; in short: as §2
Acinetobacter baumannii [32] = experiment: Antibacterial activity against carbapenem susceptible Acinetobacter baumannii isolate PR-464 assessed as bacterial growth inhibition by microdilution method; type: functional; in short: as §1
Acinetobacter baumannii [33] = experiment: Antibacterial activity against carbapenem resistant Acinetobacter baumannii isolate PR-482 assessed as bacterial growth inhibition by microdilution method; type: functional; in short: as §2
Acinetobacter baumannii [34] = experiment: Antibacterial activity against carbapenem resistant Acinetobacter baumannii isolate PR-319 assessed as bacterial growth inhibition by microdilution method; type: functional; in short: as §2
Acinetobacter baumannii [35] = experiment: Antibacterial activity against carbapenem susceptible Acinetobacter baumannii isolate PR-434 assessed as bacterial growth inhibition by microdilution method; type: functional; in short: as §1
[36] = Antibacterial activity against carbapenem susceptible Acinetobacter nosocomialis isolate PR-412 assessed as bacterial growth inhibition by microdilution method; type: functional; in short: as §1
Acinetobacter baumannii [37] = experiment: Antibacterial activity against carbapenem resistant Acinetobacter baumannii isolate PR-351 assessed as bacterial growth inhibition by microdilution method; type: functional; in short: as §2
Acinetobacter baumannii [38] = experiment: Antibacterial activity against carbapenem resistant Acinetobacter baumannii isolate PR-325 assessed as bacterial growth inhibition by microdilution method; type: functional; in short: as §2
Acinetobacter baumannii [39] = experiment: Antibacterial activity against carbapenem resistant Acinetobacter baumannii isolate PR-384 assessed as bacterial growth inhibition by microdilution method; type: functional; in short: as §2
Acinetobacter baumannii [40] = experiment: Antibacterial activity against carbapenem resistant Acinetobacter baumannii isolate PR-401 assessed as bacterial growth inhibition by microdilution method; type: functional; in short: as §2
Acinetobacter baumannii [41] = experiment: Antibacterial activity against carbapenem resistant Acinetobacter baumannii isolate PR-423 assessed as bacterial growth inhibition by microdilution method; type: functional; in short: as §2
Acinetobacter baumannii [42] = experiment: Antibacterial activity against carbapenem susceptible Acinetobacter baumannii isolate PR-340 assessed as bacterial growth inhibition by microdilution method; type: functional; in short: as §1
Acinetobacter baumannii [43] = experiment: Antibacterial activity against carbapenem resistant Acinetobacter baumannii isolate PR-342 assessed as bacterial growth inhibition by microdilution method; type: functional; in short: as §2
Acinetobacter baumannii [44] = experiment: Antibacterial activity against carbapenem resistant Acinetobacter baumannii isolate PR-387 assessed as bacterial growth inhibition by microdilution method; type: functional; in short: as §2
Acinetobacter baumannii [45] = experiment: Antibacterial activity against carbapenem resistant Acinetobacter baumannii isolate PR-459 assessed as bacterial growth inhibition by microdilution method; type: functional; in short: as §2
[46] = Antibacterial activity against carbapenem susceptible Acinetobacter nosocomialis isolate PR-362 assessed as bacterial growth inhibition by microdilution method; type: functional; in short: as §1
[47] = Antibacterial activity against carbapenem susceptible Acinetobacter nosocomialis isolate PR-491 assessed as bacterial growth inhibition by microdilution method; type: functional; in short: as §1

Question: Which MIC (Pseudomonas aeruginosa [1]) does the source give for CC(C)(O/N=C(\C(=O)N[C@H]1CN2CC(C(=O)NCCN3C(=O)c4cc(O)c(O)cc4C3=O)=C(C(=O)O)N2C1=O)c1csc(N)n1)C(=O)O (stereo in doubt) here?
Answer: > 16 µg/mL

Question: What about the MIC (Pseudomonas aeruginosa [2]) of the same molecule?
Answer: 16 µg/mL (≈ 23.3 µM)

Question: And the MIC (Pseudomonas aeruginosa [3])?
Answer: ≤ 0.25 µg/mL

Question: And the MIC (Pseudomonas aeruginosa [4])?
Answer: > 16 µg/mL

Question: And the MIC (Pseudomonas aeruginosa [5])?
Answer: 16 µg/mL (≈ 23.3 µM)

Question: What about the MIC (Pseudomonas aeruginosa [6]) of the same molecule?
Answer: > 16 µg/mL

Question: And the MIC (Pseudomonas aeruginosa [7])?
Answer: > 16 µg/mL

Question: What about the MIC (Pseudomonas aeruginosa [8]) of the same molecule?
Answer: 16 µg/mL (≈ 23.3 µM)

Question: And the MIC (Pseudomonas aeruginosa [9])?
Answer: ≤ 0.25 µg/mL

Question: What about the MIC (Pseudomonas aeruginosa [10]) of the same molecule?
Answer: > 16 µg/mL

Question: What about the MIC (Pseudomonas aeruginosa [11]) of the same molecule?
Answer: 0.25 µg/mL (≈ 0.364 µM)

Question: What about the MIC (Pseudomonas aeruginosa [12]) of the same molecule?
Answer: > 16 µg/mL

Question: And the MIC (Pseudomonas aeruginosa [13])?
Answer: ≤ 0.25 µg/mL

Question: And the MIC (Pseudomonas aeruginosa [14])?
Answer: ≤ 0.25 µg/mL

Question: And the MIC (Pseudomonas aeruginosa [15])?
Answer: ≤ 0.25 µg/mL

Question: What about the MIC (Pseudomonas aeruginosa [16]) of the same molecule?
Answer: > 16 µg/mL

Question: And the MIC (Pseudomonas aeruginosa [17])?
Answer: 16 µg/mL (≈ 23.3 µM)

Question: What about the MIC (Pseudomonas aeruginosa [18]) of the same molecule?
Answer: > 16 µg/mL

Question: What about the MIC (Pseudomonas aeruginosa [19]) of the same molecule?
Answer: > 16 µg/mL

Question: And the MIC (Pseudomonas aeruginosa [20])?
Answer: 16 µg/mL (≈ 23.3 µM)

Question: And the MIC (Pseudomonas aeruginosa [21])?
Answer: > 16 µg/mL

Question: With C[C@H]1[C@H](NC(=O)/C(=N\OC(C)(C)C(=O)O)c2csc(N)n2)C(=O)N1S(=O)(=O)O [AZTREONAM] as the molecule, how does the MIC50 (Acinetobacter baumannii [22]) read?
Answer: > 32 µg/mL

Question: And the MIC90 (Acinetobacter baumannii [22])?
Answer: > 32 µg/mL

Question: For C[C@@H](O)[C@H]1C(=O)N2C(C(=O)O)=C(S[C@@H]3CN[C@H](CNS(N)(=O)=O)C3)[C@H](C)[C@H]12 [DORIPENEM], which IC50 [23] is on record?
Answer: 2300 nM

Question: With C[C@@H](O)[C@H]1C(=O)N2C(C(=O)O)=C(S[C@@H]3CN[C@H](C(=O)N(C)C)C3)[C@H](C)[C@H]12 [MEROPENEM] as the molecule, how does the MIC50 (Acinetobacter baumannii [24]) read?
Answer: 8 µg/mL (≈ 20.9 µM)

Question: What about the MIC90 (Acinetobacter baumannii [24]) of the same molecule?
Answer: > 64 µg/mL

Question: And the MIC90 (Acinetobacter baumannii [22])?
Answer: > 64 µg/mL

Question: Which results are given for CC1(C)[C@H](C(=O)O)N2C(=O)C[C@H]2S1(=O)=O [SULBACTAM]?
Answer: MIC [25]: 1 µg/mL; MIC (Acinetobacter baumannii [26]): 1 µg/mL; MIC (Acinetobacter baumannii [27]): 16 µg/mL; MIC (Acinetobacter baumannii [28]): 16 µg/mL; MIC (Acinetobacter baumannii [29]): 2 µg/mL; MIC (Acinetobacter baumannii [30]): 16 µg/mL; MIC (Acinetobacter baumannii [31]): 16 µg/mL; MIC (Acinetobacter baumannii [32]): 1 µg/mL; MIC (Acinetobacter baumannii [33]): 32 µg/mL; MIC (Acinetobacter baumannii [34]): > 32 µg/mL; MIC (Acinetobacter baumannii [35]): 8 µg/mL; MIC [36]: 2 µg/mL; MIC (Acinetobacter baumannii [37]): 16 µg/mL; MIC (Acinetobacter baumannii [38]): 32 µg/mL; MIC (Acinetobacter baumannii [39]): 16 µg/mL; MIC (Acinetobacter baumannii [40]): 16 µg/mL; MIC (Acinetobacter baumannii [41]): 16 µg/mL; MIC (Acinetobacter baumannii [42]): 4 µg/mL; MIC (Acinetobacter baumannii [43]): > 32 µg/mL; MIC (Acinetobacter baumannii [44]): 16 µg/mL; MIC (Acinetobacter baumannii [45]): 32 µg/mL; MIC [46]: 1 µg/mL; MIC [47]: 2 µg/mL

Question: With CC(C)(O/N=C(\C(=O)N[C@@H]1C(=O)N2C(C(=O)[O-])=C(C[n+]3ccccc3)CS[C@H]12)c1csc(N)n1)C(=O)O [CEFTAZIDIME] as the molecule, how does the MIC50 (Acinetobacter baumannii [24]) read?
Answer: 64 µg/mL (≈ 117 µM)

Question: What about the MIC90 (Acinetobacter baumannii [24]) of the same molecule?
Answer: > 64 µg/mL

Question: What about the MIC50 (Acinetobacter baumannii [22]) of the same molecule?
Answer: > 64 µg/mL

Question: And the MIC90 (Acinetobacter baumannii [22])?
Answer: > 64 µg/mL
